From ChEMBL document CHEMBL4689842, “EUbOPEN Chemogenomics Library wave 1” (2021)
Values joined by “and” are separate entries in the source; they are usually repeats but may differ in a detail not shown here. Equal values may be shown once.

Key:
Assay type in all cases: toxicity, cell-based
[1] = tested on: U2OS; assay: Incucyte cell viability with U2OS; conditions: human, 10 µM, compound concentration 10 uM; also: filed as whole numbers so only -1 and 0 and 1 occur
[2] = tested on: HEK-293T; assay: Multiplex assay against HEK293T; conditions: human, 1 µM, compound concentration 1 uM;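 as to Population Tubulin-Different-Phenotype (%): share of the cells with healthy nuclei that show this phenotype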
In short: (§1)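 Tubulin, mitochondrial-mass and membrane-permeability phenotypes are per cents of healthy-nucleus cells. Cells were gated by CellPathfinder machine learning into Hoechst high-intensity objects or normal cells, normal cells into healthy, pyknosed or fragmented nuclei, and pyknosed cells into mitotic or apoptotic. Before that, live cells stained at seeding with Hoechst33342, BioTracker Green Microtubule Cytoskeleton Dye, MitoTracker Red and Annexin V Alexa Fluor 680 were imaged on a CQ1 microscope at 37°C and 5% CO2 after compound addition.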

[3] = tested on: U2OS; assay: Multiplex assay against U2OS; conditions: human, 1 µM, compound concentration 1 uM; in short: as §1
[4] = tested on: HEK-293T; assay: Incucyte cell viability with HEK293T; conditions: human, 10 µM, compound concentration 10 uM; also: filed as whole numbers so only -1 and 0 and 1 occur
[5] = tested on: Fibroblast; assay: Incucyte cell viability with human fibroblast; conditions: 10 µM, compound concentration 10 uM; also: filed as whole numbers so only -1 and 0 and 1 occur
[6] = tested on: Fibroblast; assay: Multiplex assay against human fibroblast; conditions: 1 µM, compound concentration 1 uM; in short: as §1
[7] = 6 h, replicate number 1, timepoint 6 hours
[8] = 12 h, replicate number 1, timepoint 12 hours
[9] = 18 h, replicate number 1, timepoint 18 hours
[10] = 24 h, replicate number 1, timepoint 24 hours

COc1cc(Nc2ccnc3ccc(Br)cc23)cc(OC)c1OC
Growth Rate ([1]; 0 h, replicate number 1, timepoint 0 hours): 0 | Growth Rate [1, 7]: 0 | Growth Rate [1, 8]: 0 | Growth Rate [1, 9]: 0 | Growth Rate [1, 10]: 0 | Population Apoptotic (%) ([2]; 12 h, replicate 1): 21% and 25% | Population Fragmented Nuclei (%) ([2]; 12 h, replicate 1): 24% and 18% | Population Healthy Nuclei (%) ([2]; 12 h, replicate 1): 35% and 54% | Population Hoechst High Intensity Objects (%) ([2]; 12 h, replicate 1): 16% | Population Membrane Permeable-Phenotype (%) ([2]; 12 h, replicate 1): 12% and 4% | Population Mitotic Cells (%) ([2]; 12 h, replicate 1): 78% and 74% | Population Normal (%) ([2]; 12 h, replicate 1): 83% | Population Pyknosed Nuclei (%) ([2]; 12 h, replicate 1): 40% and 27% | Total Cell Count ([2]; 12 h, replicate 1): 627 and 585 | Population Apoptotic (%) ([2]; 12 h, replicate 2): 17% and 8% | Population Fragmented Nuclei (%) ([2]; 12 h, replicate 2): 11% and 4% | Population Healthy Nuclei (%) ([2]; 12 h, replicate 2): 59% and 75% | Population Membrane Permeable-Phenotype (%) ([2]; 12 h, replicate 2): 3% and 0% | Population Mitotic Cells (%) ([2]; 12 h, replicate 2): 82% and 91% | Population Normal (%) ([2]; 12 h, replicate 2): 92% and 97% | Population Pyknosed Nuclei (%) ([2]; 12 h, replicate 2): 29% and 20% | Total Cell Count ([2]; 12 h, replicate 2): 1015 and 1049 | Population Apoptotic (%) ([2]; 24 h, replicate 1): 32% and 19% | Population Fragmented Nuclei (%) ([2]; 24 h, replicate 1): 23% and 12% | Population Healthy Nuclei (%) ([2]; 24 h, replicate 1): 41% and 67% | Population Hoechst High Intensity Objects (%) ([2]; 24 h, replicate 1): 14% and 10% | Population Membrane Permeable-Phenotype (%) ([2]; 24 h, replicate 1): 7% | Population Mitotic Cells (%) ([2]; 24 h, replicate 1): 67% and 80% | Population Normal (%) ([2]; 24 h, replicate 1): 85% and 89% | Population Pyknosed Nuclei (%) ([2]; 24 h, replicate 1): 35% and 20% | Population Tubulin-Different-Phenotype (%) ([2]; 24 h, replicate 1): 30% and 15% | Total Cell Count ([2]; 24 h, replicate 1): 604 and 574 | Population Apoptotic (%) ([2]; 24 h, replicate 2): 14% and 7% | Population Fragmented Nuclei (%) ([2]; 24 h, replicate 2): 11% and 8% | Population Healthy Nuclei (%) ([2]; 24 h, replicate 2): 50% and 79% | Population Hoechst High Intensity Objects (%) ([2]; 24 h, replicate 2): 8% and 3% | Population Membrane Permeable-Phenotype (%) ([2]; 24 h, replicate 2): 2% and 1% | Population Mitochondria Different-Phenotype (%) ([2]; 24 h, replicate 2): 55% | Population Mitotic Cells (%) ([2]; 24 h, replicate 2): 86% and 92% | Population Normal (%) ([2]; 24 h, replicate 2): 91% and 96% | Total Cell Count ([2]; 24 h, replicate 2): 1011 and 1289 | Population Apoptotic (%) ([3]; 12 h, replicate 1): 45% and 33% | Population Fragmented Nuclei (%) ([3]; 12 h, replicate 1): 9% and 8% | Population Healthy Nuclei (%) ([3]; 12 h, replicate 1): 83% and 79% | Population Hoechst High Intensity Objects (%) ([3]; 12 h, replicate 1): 6% and 5% | Population Membrane Permeable-Phenotype (%) ([3]; 12 h, replicate 1): 22% and 14% | Population Mitochondria Different-Phenotype (%) ([3]; 12 h, replicate 1): 28% and 29% | Population Mitotic Cells (%) ([3]; 12 h, replicate 1): 54% and 66% | Population Normal (%) ([3]; 12 h, replicate 1): 93% and 94% | Population Pyknosed Nuclei (%) ([3]; 12 h, replicate 1): 7% and 11% | Population Tubulin-Different-Phenotype (%) ([3]; 12 h, replicate 1): 39% and 14% | Total Cell Count ([3]; 12 h, replicate 1): 135 and 196 | Population Fragmented Nuclei (%) ([3]; 12 h, replicate 2): 12% and 20% | Population Healthy Nuclei (%) ([3]; 12 h, replicate 2): 70% and 71% | Population Hoechst High Intensity Objects (%) ([3]; 12 h, replicate 2): 12% and 19% | Population Membrane Permeable-Phenotype (%) ([3]; 12 h, replicate 2): 25% and 16% | Population Mitochondria Different-Phenotype (%) ([3]; 12 h, replicate 2): 38% and 23% | Population Normal (%) ([3]; 12 h, replicate 2): 87% and 80% | Population Pyknosed Nuclei (%) ([3]; 12 h, replicate 2): 16% | Population Tubulin-Different-Phenotype (%) ([3]; 12 h, replicate 2): 37% and 22% | Total Cell Count ([3]; 12 h, replicate 2): 102 and 150 | Population Apoptotic (%) ([3]; 24 h, replicate 1): 31% and 83% | Population Fragmented Nuclei (%) ([3]; 24 h, replicate 1): 11% and 13% | Population Healthy Nuclei (%) ([3]; 24 h, replicate 1): 71% and 66% | Population Hoechst High Intensity Objects (%) ([3]; 24 h, replicate 1): 6% | Population Membrane Permeable-Phenotype (%) ([3]; 24 h, replicate 1): 18% and 16% | Population Normal (%) ([3]; 24 h, replicate 1): 93% | Population Pyknosed Nuclei (%) ([3]; 24 h, replicate 1): 17% and 20% | Population Tubulin-Different-Phenotype (%) ([3]; 24 h, replicate 1): 21% and 22% | Total Cell Count ([3]; 24 h, replicate 1): 259 and 175 | Population Fragmented Nuclei (%) ([3]; 24 h, replicate 2): 10% and 14% | Population Healthy Nuclei (%) ([3]; 24 h, replicate 2): 58% and 59% | Population Hoechst High Intensity Objects (%) ([3]; 24 h, replicate 2): 16% | Population Membrane Permeable-Phenotype (%) ([3]; 24 h, replicate 2): 22% and 17% | Population Mitochondria Different-Phenotype (%) ([3]; 24 h, replicate 2): 57% and 19% | Population Normal (%) ([3]; 24 h, replicate 2): 83% | Population Pyknosed Nuclei (%) ([3]; 24 h, replicate 2): 31% and 25% | Population Tubulin-Different-Phenotype (%) ([3]; 24 h, replicate 2): 33% and 28% | Total Cell Count ([3]; 24 h, replicate 2): 113 and 193 | Growth Rate [4, 7]: 0 | Growth Rate [4, 8]: 0 | Growth Rate [4, 9]: 0 | Growth Rate [4, 10]: 0 | Growth Rate [5, 7]: 0 | Growth Rate [5, 8]: 0 | Growth Rate [5, 9]: 0 | Growth Rate [5, 10]: 0 | Population Apoptotic (%) ([6]; 12 h, replicate 1): 51% and 75% | Population Fragmented Nuclei (%) ([6]; 12 h, replicate 1): 26% and 28% | Population Healthy Nuclei (%) ([6]; 12 h, replicate 1): 50% and 56% | Population Hoechst High Intensity Objects (%) ([6]; 12 h, replicate 1): 11% | Population Membrane Permeable-Phenotype (%) ([6]; 12 h, replicate 1): 5% and 4% | Population Mitochondria Different-Phenotype (%) ([6]; 12 h, replicate 1): 22% and 8% | Population Mitotic Cells (%) ([6]; 12 h, replicate 1): 48% and 25% | Population Normal (%) ([6]; 12 h, replicate 1): 88% | Population Pyknosed Nuclei (%) ([6]; 12 h, replicate 1): 23% and 15% | Total Cell Count ([6]; 12 h, replicate 1): 152 and 176 | Population Apoptotic (%) ([6]; 12 h, replicate 2): 50% | Population Fragmented Nuclei (%) ([6]; 12 h, replicate 2): 66% and 79% | Population Hoechst High Intensity Objects (%) ([6]; 12 h, replicate 2): 49% and 39% | Population Membrane Permeable-Phenotype (%) ([6]; 12 h, replicate 2): 11% and 0% | Population Mitotic Cells (%) ([6]; 12 h, replicate 2): 50% | Population Normal (%) ([6]; 12 h, replicate 2): 50% and 60% | Population Pyknosed Nuclei (%) ([6]; 12 h, replicate 2): 6% and 11% | Population Tubulin-Different-Phenotype (%) ([6]; 12 h, replicate 2): 11% and 0% | Total Cell Count ([6]; 12 h, replicate 2): 65 and 56 | Population Apoptotic (%) ([6]; 24 h, replicate 1): 76% | Population Fragmented Nuclei (%) ([6]; 24 h, replicate 1): 28% and 23% | Population Healthy Nuclei (%) ([6]; 24 h, replicate 1): 55% and 61% | Population Hoechst High Intensity Objects (%) ([6]; 24 h, replicate 1): 15% | Population Membrane Permeable-Phenotype (%) ([6]; 24 h, replicate 1): 6% and 1% | Population Mitochondria Different-Phenotype (%) ([6]; 24 h, replicate 1): 1% | Population Mitotic Cells (%) ([6]; 24 h, replicate 1): 23% | Population Normal (%) ([6]; 24 h, replicate 1): 84% | Population Pyknosed Nuclei (%) ([6]; 24 h, replicate 1): 15% | Total Cell Count ([6]; 24 h, replicate 1): 189 and 165 | Population Fragmented Nuclei (%) ([6]; 24 h, replicate 2): 65% and 71% | Population Healthy Nuclei (%) ([6]; 24 h, replicate 2): 31% and 15% | Population Hoechst High Intensity Objects (%) ([6]; 24 h, replicate 2): 42% and 34% | Population Membrane Permeable-Phenotype (%) ([6]; 24 h, replicate 2): 9% and 0% | Population Mitochondria Different-Phenotype (%) ([6]; 24 h, replicate 2): 18% and 40% | Population Normal (%) ([6]; 24 h, replicate 2): 57% and 65% | Population Tubulin-Different-Phenotype (%) ([6]; 24 h, replicate 2): 0% and 20% | Total Cell Count ([6]; 24 h, replicate 2): 61 and 49
